Ab BasE inh = blocks the Acinetobacter baumannii siderophore enzyme BasE; inhibition, % (no concentration beside the values); purified BasE, fluorescence polarization binding displacement; AID 485350; hit rate 0.1% among 84,000; in the data active means inhibition above about 25%, passing the limit was not always enough
LANA-nucl inh = inhibitors of KSHV LANA binding to nucleosomes; FITC-LANA1-23 / chicken nucleosome fluorescence polarization; stronger effect = lower value; z-score (no concentration beside the values); hit rate 0.3% among 51,000; AID 720717;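 active means both repeat wells score below -2 in polarization z-score versus plate sample wells, excluding overly bright wells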
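test system = FITC-LANA peptide and chicken nucleosomes | amount = 240 nM purified chicken nucleosomes (480 nM peptide binding sites), final | reagent = 50 nM FITC-LANA1-23 probe | medium = TEN-BT buffer, pH 7.5 | doses = single compound addition by pin transfer, 100 nL per well | timing = 10–45 min, room temperature | detection = fluorescence polarization | repeats = duplicate plates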
Hits are given with their value; . = inactive; / = no result given; ! = not active in a repeat. This excerpt belongs to a sample that is enriched for hits.

SMILES | Ab BasE inh | LANA-nucl inh
O=C(C1CCN(C2CC(=O)N(c3ccc4c(c3)OCO4)C2=O)CC1)N1CCCCCC1 (configuration not stated) | . | .
CCN1CC=C2C(C#N)=C(N)C(C#N)(C#N)C(C)C2C1 (configuration not stated) | . | -2.5
COc1cccc2s/c(=N/C(=S)NC(=O)c3ccc(C)cc3)n(C)c12 | . | /
N#Cc1cc2cc(Br)ccc2oc1=O | . | .
COc1ccccc1C1C=C(c2cccnc2)Nc2nc3ccccc3n21 (configuration not stated) | . | -4.8
CC(C)Cn1[nH]c(CC(=O)O)cc1=O | . | /
COC(=O)C1=CNC=C(C(=O)OC)C1c1ccc(Cl)cc1 | . | .
O=C1NC(Cc2c[nH]c3ccccc23)C(=O)N1CCN1C(=O)c2ccccc2C1=O (configuration not stated) | . | /
CC(=O)n1cc(/C=N/NC(=O)c2cccc(O)c2)c2ccccc21 | 28 | .
CC(C)c1ccc(C2=CC(=O)C=CC2=O)cc1 | . | .
Cc1nc2ccn(Cc3cccnc3)c(=O)c2cc1C(=O)NCCCc1ccco1 | . | -2.1
CCN1CC=C2C(C#N)=C(N)C(C#N)(C#N)C(c3ccc(OC)c4ccccc34)C2C1 (configuration not stated) | . | .
COc1ccc(C2CC(c3ccccc3)=NN2C(=O)CSc2nnc(-c3cccnc3)n2N)cc1 (configuration not stated) | . | /
O=C(Cc1ccc(F)cc1)Nc1cc(=O)[nH]c(=O)[nH]1 | . | -2.2
c1nc2nnnn2c2c1CCCC2 | . | /
O=C(O)C1=C(Nc2ccccc2)OCC1=O | . | /
CCOC(=O)C1=C(Nc2ccc(OC)cc2)OCC1=O | . | -2.1
CCOc1ccc2c(C)c(Cl)c(=O)oc2c1C | . | .
CN(C)C(=O)COC(=O)c1oc2ccccc2c1COc1ccccc1 | . | /
O=C(NCCN1CCOCC1)c1ccco1 | . | /
C=CCn1c(CCNC(=O)c2ccc(OC)cc2)n[nH]c1=S | . | .
COC(=O)c1ccc([C@@H]2Nc3c(C)cccc3[C@@H]3C=CC[C@@H]32)cc1 | . | /
c1ccc2c(c1)nnn2CNCn1nnc2ccccc21 | . | .
N#CC1=C(N)C(C#N)(C#N)C(c2ccco2)C2CN(Cc3ccccc3)CC=C12 (configuration not stated) | . | -5.4
O=C(Nc1ccccc1N1CCOCC1)c1cccc(N2C(=O)c3ccccc3C2=O)c1 | . | /
SMILES | Ab BasE inh | LANA-nucl inh
N#Cc1c(-c2ccc(Cl)cc2)cc[nH]c1=O | / | .
CCOc1ccc(CNc2ccc(NC(=O)c3ccco3)cc2)cc1OCC | . | .
CCCCc1cc(=O)oc2c(CN(C)C)c(O)ccc12 | . | .
CC(C(=O)N1CCc2ccccc21)n1nc(-c2ccccc2)ccc1=O (configuration not stated) | . | .
O=C1CC(c2ccccc2O)=NN1 | 27 | /
O=C(/C=C/c1ccc(O)c(O)c1)O[C@@H]1C[C@](O)(C(=O)O)C[C@@H](O)[C@H]1O | 32! | .
CCCN1CC=C2C(C#N)=C(N)C(C#N)(C#N)C(C(C)C)C2C1 (configuration not stated) | . | -4
S=c1[nH]ncc2ccccc12 | . | /
CCN(C1CCCCC1)S(=O)(=O)c1ccc(S(=O)(=O)NC2CC2)cc1 | . | .
O=C(O)CSc1nnc2n1-c1ccc(Cl)cc1NN2 | . | -5.56
CCCCNC(=O)c1ccc2c(c1)NC(=O)C(C)N2 (configuration not stated) | . | -3.2
N#Cc1c(NCc2ccccc2)ncc2c1Nc1ccccc1C2 | . | -3.3
CC(C)NS(=O)(=O)c1ccc(N=Cc2c(O)n(C)c(=O)n(C)c2=O)cc1 | . | /
COC(=O)C1(C(C)C)NC(c2ccccc2OC)C2C(=O)N(C)C(=O)C21 (configuration not stated) | . | .
Clc1ccc2c(c1)NNc1nncn1-2 | . | .
CCC(C)c1ccc(O)c(NC(=O)c2cccnc2)c1 (configuration not stated) | . | /
CCOC(=O)c1ccc2c(c1)CC/C(=C\c1ccc(Cl)cc1Cl)C2=O | . | /
N#Cc1nc2[nH]c(-c3ccccc3)cc(=O)n2c1C#N | . | /
CC(C)CCNC(=O)C1CCCN(S(=O)(=O)N2CCC3(CC2)OCCO3)C1 (configuration not stated) | . | -2.2
CN(C)c1ccc2c3c(cccc13)C(=O)N(c1nc3ccccc3n1C)C2=O | . | .
O=c1ccc(-c2ccccc2)nn1Cc1ccncc1 | 77 | .
NC(=O)CC12CC3CC(C1)CC(CC(N)=O)(C3)C2 | 57 | .
CN1CC=C2C(C#N)=C(N)C(C#N)(C#N)C(Cc3ccccc3)C2C1 (configuration not stated) | . | .
Cc1cc2c(n1-c1ccc(C(=O)O)cc1)CCCC2 | 30.5 | .
O=C1c2cccc3c(N4CCOCC4)ccc(c23)C(=O)N1c1ccccc1 | . | -3.1
SMILES | Ab BasE inh | LANA-nucl inh
O=C(Nc1ccccc1)c1cccnc1 | . | /
CCCN1CC=C2C(C1)C(c1ccc(C(=O)OC)cc1)C(C#N)=C(N)C2(C#N)C#N (configuration not stated) | . | .
O=C1NC(=O)/C(=C\c2cn(Cc3ccccc3F)c3ccccc23)N1 | . | /
O=C(Cn1cc(/C=C2\NC(=S)N(c3ccccc3)C2=O)c2ccccc21)NCc1ccco1 | . | -2.3
O=C(CCc1ccco1)Nc1cccc(-c2nc3ccccc3[nH]2)c1 | . | /
O=c1ccc2cc3c4c(c2o1)CCCN4CCC3 | . | -5.2
O=C1CCC(C(=O)NC2CCCCCC2)=NN1 | . | /
O=C1NC2(Cc3ccccc3C2)Nc2ccccc21 | . | -2
CSc1scc2c1C(=O)/C(=C/N(C)C)CC2 | 36 | .
Cc1nc(C(F)(F)F)c(-c2ncn(-c3ccccc3)n2)s1 | / | .
Cc1ccc(NC(=O)c2cc3c(=O)n(Cc4ccco4)ccc3nc2C)cc1 | . | .
Cc1cc(C)nc(SCc2ccccc2C(=O)N2CCN(Cc3ccc(C#N)cc3)CC2)n1 | . | /
O=C(CCN1C(=O)/C(=C\c2ccco2)SC1=S)NN1CCOCC1 | . | .
COc1ccccc1C1C2=C(CC(C)(C)CC2=O)Nc2nc3ccccc3n21 (configuration not stated) | . | .
O=C(Nc1ccc(N2CCOCC2)cc1)Nc1ccc2nc(-c3ccco3)c(-c3ccco3)nc2c1 | . | .
CC(=O)NN1C(=O)c2cccc3c(N(C)C)ccc(c23)C1=O | 32 | /
C=CCn1c(=O)[nH]c2nc3cc(N=CN(C)C)ccc3nc2c1=O | . | -5.8
O=c1c(-c2ccc(Oc3ccccc3)cc2)[n+]([O-])c2ccccc2n1O | . | .
CC(C)c1nc(NCc2ccccc2)c(C#N)c2c1CCCC2 | . | .
O=C(Cn1cnc2ccccc21)OCc1ccc(Br)cc1 | 27 | /
O=C(Nc1cccnc1)/C(N=Nc1cccnc1)=C(\O)c1ccccc1 | 32 | /
COc1cccc(NC(=O)CSc2ncccn2)c1 | . | .
CCC(=O)Nc1cccc(C2=NN(C(C)=O)C(c3ccc(F)cc3)O2)c1 (configuration not stated) | . | .
CCC1C=CCC2C(=O)N(CC(=O)NCCC3=CCCCC3)C(=O)C12 (configuration not stated) | . | .
COc1cccc(C2C3=C(CCCC3=O)NC3=C2C(=O)CCC3)c1 | . | .
CC(C)n1ncc2c(C(=O)OCc3ccc(C#N)cc3)cc(-c3ccccc3)nc21 | . | /
